Screening results (PubChem BioAssay)
GalR3 antagonist = blocks the human galanin receptor 3; O60755; HEK293 GalR3-CNG cAMP membrane potential fluorescence; galR3 body fused to GalR1 C-terminus; inhibition, % at 3 µM; hit rate 0.44% among 360,000;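 active = inhibition above the screen-wide average plus 3 SD, cut at about 13% in these data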;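 also: forskolin and galanin both at EC90 stimulate the cells; cAMP rise reported by CNG channel membrane potential dye signal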
OX1R antag-1 = antagonists of human orexin 1 receptor; O43613; CHO/OX1R cells, Fluo-8 calcium fluorescence, orexin A; inhibition, % at 5 µM; hit rate 0.43% among 330,000;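 active = inhibition above its plate's threshold, mean inhibition of all tested compounds on the plate plus 3 SD, cut at about 37% in these data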
Target sequence (O43613 whole entry, looked up): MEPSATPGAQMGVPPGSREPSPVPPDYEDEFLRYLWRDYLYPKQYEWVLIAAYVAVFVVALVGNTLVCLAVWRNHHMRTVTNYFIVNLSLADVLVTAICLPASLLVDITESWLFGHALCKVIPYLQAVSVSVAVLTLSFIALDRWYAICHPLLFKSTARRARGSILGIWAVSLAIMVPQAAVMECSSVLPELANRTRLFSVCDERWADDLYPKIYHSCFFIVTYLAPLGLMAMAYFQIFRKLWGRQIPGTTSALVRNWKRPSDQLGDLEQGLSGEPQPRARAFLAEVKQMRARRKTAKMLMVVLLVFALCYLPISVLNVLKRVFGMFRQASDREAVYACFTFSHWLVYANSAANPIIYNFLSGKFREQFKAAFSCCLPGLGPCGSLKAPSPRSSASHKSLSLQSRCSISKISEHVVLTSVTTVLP
CHO parental Ca = signal in parental CHO cells, OX1R antagonist counter-screen; parental CHO-K1, ATP-induced calcium, Fluo-8 fluorescence; inhibition, % at 5.6 µM; hit rate 0.63% among 330,000;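 active = inhibition above that plate's mean sample inhibition plus 3 SD, cut at about 26% in these data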
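material = parental CHO cells | also added = ATP as calcium-mobilizing challenge | dosing = single point at 5.6 µM | detection = intracellular calcium via Fluo-8 no-wash fluorescent dye | read-out = % inhibition | benchmarks = low control ATP plus DMSO, high control DMSO only | repeats = one well per compound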
TAAR1 antag = human TAAR1 antagonism. inhibition, % at 3 µM. CHO RD-HGA16 TAAR1, Fluo-8 calcium fluorescence, antagonist. hit rate 1.5% among 360,000. Q96RJ0;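 active = inhibition above a per-plate cutoff, the mean inhibition of test compounds on that plate plus 3 SD, cut at about 49% in these data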
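Test system – hTAAR1-expressing CHO RD-HGA16 cells, Gα16-coupled · Reagent – β-PEA at EC80 concentration, post-compound challenge · Compound dosing – 3 µM, single point · Timing – 140 s kinetic read after compound, 140 s after agonist · Detection – Fluo-8 intracellular calcium dye fluorescence, real-time kinetic reads · Control set – DMSO and EC80 PEA controls · Repeats – n of 1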
OX1R antag-2 = OX1R (human) antagonism; OX1R-expressing cells, FRET antagonist read-out; inhibition, % at 6.6 µM; hit rate 1.8% among 330,000; AID 485270; in the data active = inhibition mostly above about 38%, no sharp cut-off; inactive = mostly below about 40%
TAAR1 ag = agonists of human TAAR1 | hit rate 0.99% among 360,000 | Q96RJ0 | activation, % at 3 µM | CHO RD-HGA16 TAAR1, Fluo-8 calcium fluorescence; vehicle wells 0%, saturating PEA agonist 100%;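 active = activation above the mean activation of all test compounds in the run plus 3 SD, cut at about 38% in these data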
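test system = CHO RD-HGA16 cells carrying human TAAR1 plus Gα16 | schedule = 17-24 h seeding, 75 min 37 °C dye, 30 min RT | compound dosing = 3 µM single concentration | control set = DMSO and PEA EC100 | replicates = n 1 | signal = Fluo-8 fluorescence, 5 s baseline then 140 s kinetic read | measure = percent activation vs PEA EC100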
TAAR1 ag confirm = human TAAR1 agonism, confirmed. shares compounds with TAAR1 ag. CHO RD-HGA16 TAAR1, Fluo-8 calcium fluorescence; scaled: DMSO 0%, maximal phenethylamine 100%. activation, % at 3 µM. hit rate 82% among 2,400. AID 651783;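 active = activation above a cutoff set at the run's mean compound activation plus 3 SD, cut at about 39% in these data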
Ga16 ag counter = nonselective agonist in parental cells, TAAR1 agonist counter-screen; shares compounds with TAAR1 ag; CHO-Ga16 parental, Fluo-8 calcium fluorescence; normalized to maximal ATP response, DMSO zero; activation, % at 3 µM; hit rate 50% among 2,400;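 active = activation above the run cutoff, the mean activation over all tested wells plus 3 SD, cut at about 12% in these data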
TAAR1 desens = human TAAR1 agonist that also desensitizes the receptor; shares compounds with TAAR1 ag; CHO RD-HGA16 hTAAR1, Fluo-8 calcium, beta-PEA response inhibition; inhibition, % at 3 µM; hit rate 46% among 2,400;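 active = inhibition above the run cutoff, the mean inhibition of all test compounds plus 3 SD, cut at about 49% in these data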;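 also: beta-PEA stimulus applied at its EC80; loss of beta-PEA calcium signal after compound pretreatment read as receptor desensitization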
Ga16 antag count = counter-screen for TAAR1 agonists: nonselective Ga16 antagonists | CHO-Ga16 ATP-induced calcium, Fluo-8 fluorescence | AID 651952 | shares compounds with TAAR1 ag | hit rate 39% among 2,400 | inhibition, % at 3 µM;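 active = inhibition above the plate's mean compound inhibition plus 3 SD, computed per plate, cut at about 22% in these data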
Each line names hits and unclear results; the compound was inactive in the other large screens (follow-up assays come after a bar, where shown). In the library only some 4.3% were active in any assay of this set; here they are far more common.

O=C(CCN1CCc2ccccc2CC1)c1ccc2c(c1)OCCO2	TAAR1 antag 85, TAAR1 ag 92 | TAAR1 ag confirm 115 | Ga16 ag counter inactive | TAAR1 desens 97 | Ga16 antag count inactive
CC(=O)c1cccc(NC(=S)NC(=O)Cc2ccc(Cl)cc2)c1	TAAR1 antag 57, TAAR1 ag 94 | TAAR1 ag confirm 106 | Ga16 ag counter 59 | TAAR1 desens 85 | Ga16 antag count 47
S=C(NCc1ccccc1)NCc1ccc(CNC(=S)NCc2ccccc2)cc1	CHO parental Ca 48.3, TAAR1 antag 65.1, TAAR1 ag 55.6 | TAAR1 ag confirm 51.1 | Ga16 ag counter 20.1 | TAAR1 desens 62.7 | Ga16 antag count 47.3
Cc1cc2c(cc1S(=O)(=O)NC1CCCCC1C)OCC(=O)N2 (configuration not stated)	none
CCC(NC(=O)c1cc(COc2cncc(Cl)c2)on1)c1ccncc1 (configuration not stated)	none
COc1ccc(S(=O)(=O)Nc2ccc(F)cc2)cc1N(C)S(=O)(=O)c1ccc(Cl)cc1	none
O=C(COC(=O)[C@H](Cc1ccccc1)NC(=O)c1ccco1)Nc1ccccc1	none
CC1Cc2ccccc2N1S(=O)(=O)c1cccc(C(=O)N2CCCCC2)c1 (configuration not stated)	none (no result: OX1R antag-1, CHO parental Ca, OX1R antag-2)
Cc1ccc(S(=O)(=O)n2nc(OC(=O)c3ccccc3C)cc2N)cc1	TAAR1 ag 48 | TAAR1 ag confirm 53 | Ga16 ag counter 32 | TAAR1 desens inactive | Ga16 antag count 23
CC1=CC(C)(C)N(C(=O)c2ccc(F)cc2)c2cc3c(cc21)OCO3	TAAR1 ag 59 | TAAR1 ag confirm 62 | Ga16 ag counter 41 | TAAR1 desens inactive | Ga16 antag count 34
Cc1ccccc1OCC(=O)OCC(=O)c1c[nH]c2ccccc12	none
Cc1ccc(-c2nnn(CC(=O)NCCc3ccc4c(c3)OCO4)n2)cc1	TAAR1 antag 67.3, TAAR1 ag 77.7 | TAAR1 ag confirm 47.4 | Ga16 ag counter inactive | TAAR1 desens inactive | Ga16 antag count inactive
O=C(OCc1nnc(-c2ccc(Cl)cc2)o1)c1ccncc1	none
CC[C@@H](NC(=O)[C@@H](Cc1ccccc1)NC(=O)CC[C@H]1O[C@@H](n2ccc(=O)[nH]c2=O)[C@H](O)[C@@H]1O)c1ccccc1	none (no result: OX1R antag-1, CHO parental Ca, OX1R antag-2)
CCOC(=O)c1c(S(=O)(=O)NCCc2cccs2)c(C)n(C)c1C	TAAR1 ag 55 | TAAR1 ag confirm inactive | Ga16 ag counter inactive | TAAR1 desens inactive | Ga16 antag count inactive
CC(C)Oc1cccc(C(=O)Nc2ccc(N3CCN(C)CC3)cc2)c1	none
CC(C)C[C@H]1CN=C(Nc2ccccc2)N1CC1CCC1	none
C[C@H](O)[C@@H]1C(=O)N2CCc3c([nH]c4c(-c5ccc6c(c5)OCO6)cccc34)[C@@H]2C[C@@H]1N(C)C(=O)NC1CCCCC1	none (no result: OX1R antag-1, CHO parental Ca, OX1R antag-2)
O=C(O)/C=C/C(=O)NCCC1=CCCCC1	TAAR1 antag 84, TAAR1 ag 73 | TAAR1 ag confirm 95 | Ga16 ag counter inactive | TAAR1 desens 97 | Ga16 antag count inactive
COc1ccc(Cc2nnc(NC(=O)CSc3ccc(Cl)cc3)s2)cc1OC	TAAR1 ag 86.6 (no result: OX1R antag-1, CHO parental Ca, OX1R antag-2) | TAAR1 ag confirm 75.0 | Ga16 ag counter 41.9 | TAAR1 desens inactive | Ga16 antag count inactive
COc1ccc(CC(=O)NC(=S)Nc2ccc(S(N)(=O)=O)cc2)cc1	TAAR1 ag 80.9 | TAAR1 ag confirm 88.2 | Ga16 ag counter 39.6 | TAAR1 desens inactive | Ga16 antag count 27.9
CC(=O)Nc1sc(C)c(C)c1C(=O)OCC(=O)N(Cc1ccccc1)C(C)C	none
FC(F)(F)c1cc(CO[C@@H]2CCCN[C@@H]2c2ccccc2)cc(C(F)(F)F)c1	TAAR1 ag 69.8 (no result: GalR3 antagonist) | TAAR1 ag confirm inactive | Ga16 ag counter 29.1 | TAAR1 desens inactive | Ga16 antag count inactive
C/C(=N\NC(=O)c1cc(-c2ccc(C)s2)[nH]n1)c1ccncc1	none
CN(CCc1ccccc1)C(C(=O)c1ccc2c(c1)OCO2)c1nnnn1-c1ccccc1NC(=O)OC(C)(C)C (configuration not stated)	TAAR1 antag 78, TAAR1 ag 86 (no result: OX1R antag-1, CHO parental Ca, OX1R antag-2) | TAAR1 ag confirm 85 | Ga16 ag counter inactive | TAAR1 desens 82 | Ga16 antag count inactive
COc1ccc(Cl)cc1NC(=O)CN(C)C1CCCCC1	none
CSc1ncnc2c1ncn2CCCNCCc1ccccn1	TAAR1 ag 69 (no result: OX1R antag-1, CHO parental Ca, OX1R antag-2) | TAAR1 ag confirm 82 | Ga16 ag counter inactive | TAAR1 desens inactive | Ga16 antag count inactive
O=C(C(=O)N1CCc2ccccc2C1)c1cn(CC(=O)N2CCCCC2)c2ccccc12	TAAR1 antag 70, TAAR1 ag 80 | TAAR1 ag confirm 102 | Ga16 ag counter inactive | TAAR1 desens 86 | Ga16 antag count inactive
O=C(Cc1ccc(Cl)cc1)NC(=S)Nc1ccccc1N1CCOCC1	TAAR1 antag 52, TAAR1 ag 65 | TAAR1 ag confirm 72 | Ga16 ag counter 44 | TAAR1 desens 57 | Ga16 antag count 34
CN1CCN(C(=O)C2Cc3c(-c4ccc5c(c4)OCO5)ccnc3O2)CC1 (configuration not stated)	none (no result: OX1R antag-1, CHO parental Ca, OX1R antag-2)
C[C@@H]1CN([C@H](C)CO)S(=O)(=O)c2ccc(Br)cc2O[C@H]1CN(C)C(=O)C1CCCCC1	none (no result: OX1R antag-1, CHO parental Ca, OX1R antag-2)
